{"source": "paper PMC7568475", "about": "(Nature metabolism, 2020)", "key": {"human islets [1]": {"system": "human islets", "test": "Viability of human islets", "format": "cell-based", "in_short": "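Human islets were cultured in PIM(S) with 5% human A/B serum and infected for PC knockdown 24 h before treatment, 72 h in total. Medium carried 1 mM argininosuccinate; cytokines were TNF-α 10, IL-1β 10 and IFNγ 100 ng/ml. AnnexinV/7AAD flow cytometry was run 48 h after cytokines. Positive cells lay ≥2 s.d. outside unstained sample means.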"}, "human islets [2]": {"system": "human islets", "test": "Steady state urea quantification by GC-MS, human islets", "format": "cell-based"}, "GLS": {"system": "GLS", "test": "GLS activity readout", "format": "cell-based", "details": "islets, readout of GLS activity, n=2 human donors"}, "human islets [3]": {"system": "human islets", "test": "NO levels by flow cytometry", "format": "cell-based", "in_short": "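Islets were held 72 h in 33 mM versus 5.8 mM glucose. NO was read 24 h after cytokine treatment. For each replicate, 50 islets were dispersed in accutase at 37 °C, rinsed in PBS, and stained with DAF-FM 30 min at 37 °C. Mean FITC intensity by flow cytometry was normalized to PBS control set to 1.0.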"}, "human islets [4]": {"system": "human islets", "test": "15N2-arginine tracer study in human islets", "format": "cell-based", "details": "15N2(guanidino)-L-arginine 72 h, cytokines 24 h, n=4 donors", "in_short": "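Human islets (150 in 2 ml) incubated 72 h with 15N2(guanidino)-L-arginine at 200 mg/L in RPMI with 5.5 mM glucose and 5% human A/B serum. Cytokine mix: TNF-α 10 ng/ml, IL-1β 10 ng/ml, IFNγ 100 ng/ml. Mass isotopomer distributions were corrected for natural abundance, normalized to tracer uptake, and expressed relative to PBS control set to 1.0.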"}, "[5]": {"system": "β-cells in human islet grafts", "test": "β-cell death in human islet grafts", "format": "in vivo", "details": "donor islets pre-treated before transplantation; grafts excised day 2", "in_short": "(§1)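 Donor islets were pre-treated overnight at 37 °C with vehicle (1% DMSO), 5 µM compound, or 5 µM plus 1 mM PAA. Medium was RPMI uptake medium with 11 mM glucose, 10% serum and 0.1% Tween 80 (pH 6.0). Islets were washed and held 24 h in fresh media. Male NOD-SCID mice (10–12 wk) received single i.p. STZ 200 mg/kg. 500 islets went under the kidney capsule 24–48 h after blood glucose ≥300 mg/dl.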"}, "diabetic NOD-SCID mice": {"system": "diabetic NOD-SCID mice", "format": "in vivo, mouse", "details": "500 pre-treated human islets in diabetic NOD-SCID mice, up to 53 days", "in_short": "as §1"}, "GK": {"system": "GK", "details": "cited from earlier work"}, "[6]": {"molecular_target": "T1, recombinant human glucokinase (GK, hexokinase IV) (human, UniProt P35557 1-465)", "T1 sequence (looked up)": "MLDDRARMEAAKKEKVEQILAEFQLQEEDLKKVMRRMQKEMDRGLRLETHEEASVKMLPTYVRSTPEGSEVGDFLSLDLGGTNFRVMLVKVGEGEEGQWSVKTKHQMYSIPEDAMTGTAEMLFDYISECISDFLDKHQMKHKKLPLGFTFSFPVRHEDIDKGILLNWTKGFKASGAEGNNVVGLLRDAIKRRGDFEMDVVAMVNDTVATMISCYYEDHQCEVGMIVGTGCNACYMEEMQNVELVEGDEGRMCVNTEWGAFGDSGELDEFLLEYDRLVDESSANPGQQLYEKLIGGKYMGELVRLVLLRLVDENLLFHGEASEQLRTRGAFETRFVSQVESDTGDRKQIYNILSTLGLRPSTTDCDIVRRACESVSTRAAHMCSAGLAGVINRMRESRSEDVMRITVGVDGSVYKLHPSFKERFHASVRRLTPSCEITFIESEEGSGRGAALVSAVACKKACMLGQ", "test": "ITC"}, "[7]": {"details": "PC-depleted human islets, cytokines, AS 1 mM, n=4 experiments, 2 donors"}, "[8]": {"details": "human islets, inflammatory cytokines, AS 1 mM, n=3 donors"}}, "note": "Where no end group is shown, it is not given here."}
{"molecule": "NC(=NCCC[C@H](N)C(=O)O)N[C@@H](CC(=O)O)C(=O)O", "note": "[AS, argininosuccinic acid]", "values": [{"measurement": "viability with argininosuccinate, PC knockdown", "setting": "human islets [1]; [7]", "result": "protects against inflammation toxicity"}, {"measurement": "viability with argininosuccinate", "setting": "human islets [1]; [8]", "result": "rescue the viability of human islets undergoing inflammation"}, {"measurement": "urea levels with argininosuccinate, PC knockdown", "setting": "human islets [2]; [7]", "result": "rescues urea levels"}, {"measurement": "urea levels, AS dose response", "setting": "human islets [2]; human islets, 10–200 µM AS", "result": "had no effect on urea levels"}, {"measurement": "urea levels with argininosuccinate", "setting": "human islets [2]; [8]", "result": "sufficient to increase urea levels"}]}
{"molecule": "O=C(Cc1ccccc1)Nc1nnc(CCSCCc2nnc(NC(=O)Cc3ccccc3)s2)s1", "note": "[BPTES, Bis-2-(5-phenylacetamido-1,3,4-thiadiazol-2-yl)ethyl sulfide]", "values": [{"measurement": "urea levels with BPTES", "setting": "human islets [2]; islets, n=2 human donors", "result": "does not affect islet urea levels"}, {"measurement": "glutamate/glutamine (glu/gln) ratio", "setting": "GLS", "result": "reduce the ratio of glutamate/glutamine"}]}
{"molecule": "COC[C@H](C)Oc1cc(O[C@@H](C)Cc2ccccc2)cc(C(=O)Nc2ccc(C(=O)O)cn2)c1", "note": "[GKA50]", "values": [{"measurement": "urea levels", "setting": "human islets [2]; human islets, inflammatory cytokines 24 h", "result": "These differences were further recapitulated with a second, structurally distinct allosteric GKA"}, {"measurement": "NO levels", "setting": "human islets [3]; inflammatory cytokines 24 h, DAF-FM", "result": "These differences were further recapitulated with a second, structurally distinct allosteric GKA"}]}
{"molecule": "CS(=O)(=O)c1ccc([C@@H](CC2CCCC2)C(=O)Nc2nccs2)cc1", "note": "[RO0281675]", "values": [{"measurement": "viability / protection from cytokine-induced death", "setting": "human islets [1]; human islets, TNF-α, IL-1β and IFNγ 48 h, n=6 donors (Fig. 1c)", "result": "does not protect human islets from cytokine-induced death"}, {"measurement": "15N2 enrichment in urea (M+2) / ureagenesis", "setting": "human islets [4]", "result": "ureagenesis was not altered"}, {"measurement": "β-cell death in islet grafts", "setting": "[5]", "result": "ineffective"}, {"measurement": "hyperglycemia reversal (blood glucose)", "setting": "diabetic NOD-SCID mice", "result": "ineffective"}, {"measurement": "effect on GK affinity for glucose, allosteric activation", "setting": "GK", "result": "significantly augments the enzyme’s affinity for glucose"}]}
{"molecule": "OC[C@H]1OC(O)[C@H](O)[C@@H](O)[C@@H]1O", "note": "(some centres unmarked) [glucose]", "values": [{"measurement": "urea levels, glucotoxicity", "setting": "human islets [2]; human islets, 33 mM glucose 72 h vs 5.8 mM glucose", "result": "reduces urea"}, {"measurement": "NO levels, glucotoxicity", "setting": "human islets [3]; 33 mM glucose 72 h vs 5.8 mM glucose", "result": "enhances NO levels"}]}
{"molecule": "NLWAAQRYGRELRRMDDEFVDSFKK (staple (positions not given here); not fully specified)", "note": "[BAD BH3 SAHBA SD (hydrocarbon stapled peptide modeled after the phospho-BAD BH3 helix)]", "values": [{"measurement": "stoichiometry N", "setting": "[6]", "result": 1}]}
